# Data: ChEMBL document CHEMBL2150955, “Design, synthesis and evaluation of N-(substituted benzothiazol-2-yl)amides as anticonvulsant and neuroprotective” (Eur J Med Chem, 2012)
# Activity calls are given as the source filed them. The calls are words filed in the database; no cut-off is given here.
# Experiments:
# [1] = test system: Mus musculus; assay: Anticonvulsant activity in mouse assessed as protection against subcutaneous pentylenetetrazol-induced seizures at 300 mg/kg, ip after 0.5 hrs; format: functional, organism-based; set-up: dose 300 mg/kg
# Procedure, shortened: (§1)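 Albino mice of either sex (25-30 g), housed under standard conditions with free access to pellet diet and water. Compounds given at 30, 100 and 300 mg/kg (n = 6). MES and scPTZ seizures were read at 0.5 h and 4 h. The value recorded is the minimum dose protecting half or more of the mice; 300 mg/kg is the maximum dose.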
# [2] = test system: Mus musculus; assay: Anticonvulsant activity in ip dosed mouse assessed as compound concentration causing protection against maximal electroshock-induced seizures in half or more test animals after 0.5 hrs; format: functional; conditions: read-out: MED; procedure, shortened: as §1
# [3] = test system: Mus musculus; assay: Anticonvulsant activity in ip dosed mouse assessed as compound concentration causing protection against maximal electroshock-induced seizures in half or more test animals after 4 hrs; format: functional; conditions: read-out: MED; procedure, shortened: as §1
# [4] = test system: Mus musculus; assay: Anticonvulsant activity in mouse assessed as protection against subcutaneous pentylenetetrazol-induced seizures at 300 mg/kg, ip after 4 hrs; format: functional, organism-based; set-up: dose 300 mg/kg; procedure, shortened: as §1
# [5] = test system: Mus musculus; assay: Anticonvulsant activity in ip mouse assessed as protection against subcutaneous pentylenetetrazol-induced seizures; format: functional
# Procedure, shortened: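 This is the Phase II quantitation in albino mice of either sex (25-30 g). […] TD50 came from the rotarod test, read 30 min after dosing. The protective index is TD50/ED50.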
# [6] = test system: Mus musculus; assay: Neurotoxicity in ip dosed mouse assessed as minimal motor impairment after 0.5 hrs by rotarod test; format: toxicity, organism-based; conditions: in vivo
# Procedure, shortened: (§2)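 Albino mice of either sex (25-30 g) received 30, 100 or 300 mg/kg (n = 6). Neurological deficit was assessed on the rotarod at 0.5 h and 4 h. The value recorded is the minimum dose producing neurotoxicity in half or more of the mice; 300 mg/kg is the maximum dose.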
# [7] = test system: Mus musculus; assay: Neurotoxicity in ip dosed mouse assessed as minimal motor impairment after 4 hrs by rotarod test; format: toxicity, organism-based; conditions: in vivo; procedure, shortened: as §2
# [8] = test system: Mus musculus; assay: CNS depressant activity in mouse assessed as immobility time at 100 mg/kg, ip measured 60 mins post dose by porsolt's swimming pool test; format: organism-based; set-up: dose 100 mg/kg, route intraperitoneal; conditions: in vivo, 1 h
# Procedure, shortened: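 Behavioral depression was measured by Porsolt's swim test in albino mice of either sex. Immobility time (s) was recorded 24 h before as the control and again 60 min after treatment. Values are mean ± SEM of six mice, compared with Student's t test.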
# [9] = test system: Mus musculus; assay: Neurotoxicity in mouse assessed as minimal motor impairment at 300 mg/kg, ip after 0.5 hrs by rotarod test; format: toxicity, organism-based; set-up: dose 300 mg/kg, route intraperitoneal; conditions: in vivo; procedure, shortened: as §2
# [10] = test system: Mus musculus; assay: Anticonvulsant activity in mouse assessed as protection against maximal electroshock-induced seizures at 300 mg/kg, ip after 0.5 hrs; format: functional, organism-based; set-up: dose 300 mg/kg; procedure, shortened: as §1
# [11] = test system: Mus musculus; assay: Neurotoxicity in mouse assessed as minimal motor impairment at 300 mg/kg, ip after 4 hrs by rotarod test; format: toxicity, organism-based; set-up: dose 300 mg/kg, route intraperitoneal; conditions: in vivo; procedure, shortened: as §2
# [12] = test system: Mus musculus; assay: Neuroprotective activity in acrylamide-intoxicated mouse assessed as reduction in brain malonaldehyde level at 50 mg/kg, ip dosed 3 days/week for 3 weeks administered 10 mins before acrylamide challenge by TBARS detection assay; format: functional, organism-based; set-up: dose 50 mg/kg
# Procedure, shortened: (§3)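 Mice were given acrylamide to induce brain degeneration, with compound administered 10 min before the acrylamide. Brain MDA (lipid peroxidation) and LDH activity were measured against controls. Values are mean ± SEM of six animals, compared with Student's t test.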
# [13] = test system: Mus musculus; assay: Neuroprotective activity in acrylamide-intoxicated mouse assessed as reduction in brain LDH level at 50 mg/kg, ip dosed 3 days/week for 3 weeks administered 10 mins before acrylamide challenge by spectrophotometry; format: functional, organism-based; set-up: dose 50 mg/kg; procedure, shortened: as §3
# [14] = test system: Mus musculus; assay: Anticonvulsant activity in ip dosed mouse assessed as compound concentration causing protection against subcutaneous pentylenetetrazol-induced seizures in half or more test animals after 4 hrs; format: functional; conditions: read-out: MED; procedure, shortened: as §1
# [15] = test system: Mus musculus; assay: Anticonvulsant activity in ip dosed mouse assessed as compound concentration causing protection against subcutaneous pentylenetetrazol-induced seizures in half or more test animals after 0.5 hrs; format: functional; conditions: read-out: MED; procedure, shortened: as §1
# [16] = test system: Mus musculus; assay: Hepatotoxicity in mouse assessed as effect on SGOT level at 30 mg/kg, po after 2 weeks relative to control; format: toxicity, organism-based; set-up: dose 30 mg/kg, route oral; conditions: in vivo, 336 h
# Procedure, shortened: (§4)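 Serum SGOT, SGPT, alkaline phosphatase, total albumin and total protein were measured in treated mice against controls (n = 6). Data were analysed by ANOVA followed by Student's t test.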
# [17] = test system: Mus musculus; assay: Hepatotoxicity in mouse assessed as effect on SGPT level at 30 mg/kg/day, po dosed for 2 weeks relative to control; format: toxicity, organism-based; set-up: route oral; conditions: in vivo, 336 h; procedure, shortened: as §4
# [18] = test system: Mus musculus; assay: Hepatotoxicity in mouse assessed as effect on alkaline phosphatase level at 30 mg/kg/day, po dosed for 2 weeks relative to control; format: toxicity, organism-based; set-up: route oral; conditions: in vivo, 336 h; procedure, shortened: as §4
# [19] = test system: Mus musculus; assay: Hepatotoxicity in mouse assessed as effect on total albumin level at 30 mg/kg/day, po dosed for 2 weeks relative to control; format: toxicity, organism-based; set-up: route oral; conditions: in vivo, 336 h; procedure, shortened: as §4
# [20] = test system: Mus musculus; assay: Hepatotoxicity in mouse assessed as effect on total protein level at 30 mg/kg/day, po dosed for 2 weeks relative to control; format: toxicity, organism-based; set-up: route oral; conditions: in vivo, 336 h; procedure, shortened: as §4
# [21] = test system: Mus musculus; assay: Anticonvulsant activity in mouse assessed as protection against maximal electroshock-induced seizures at 300 mg/kg, ip after 4 hrs; format: functional, organism-based; set-up: dose 300 mg/kg; procedure, shortened: as §1
# [22] = test system: Mus musculus; assay: Anticonvulsant activity in ip dosed mouse assessed as protection against maximal electroshock-induced seizures; format: functional
# [23] = test system: Mus musculus; assay: Hepatotoxicity in mouse assessed as hepatocytes degeneration at 30 mg/kg/day, po dosed for 2 weeks by Harris haematoxylin-eosin staining based […] microscopic analysis relative to control; format: toxicity, organism-based, Hepatocyte; set-up: route oral; conditions: 336 h
# [24] = test system: Mus musculus; assay: Hepatotoxicity in mouse assessed as morphological changes in hepatic parenchyma at 30 mg/kg/day, po dosed for 2 weeks by Harris haematoxylin-eosin staining based […] microscopic analysis relative to control; format: toxicity, organism-based; set-up: route oral; conditions: in vivo, 336 h
# [25] = test system: Mus musculus; assay: Increase in GABA level in mouse brain at 30 mg/kg, po dosed for 7 days by spectrophotometry relative to control; format: functional
# [26] = Neurotoxicity in ip dosed mouse after 30 mins by rotarod test; format: toxicity, organism-based; conditions: in vivo
# [27] = organism: Mus musculus; assay: Protective index, ratio of TD50 for mouse to ED50 for anticonvulsant activity in mouse by maximal electroshock-seizure test; format: functional
# [28] = test system: Mus musculus; assay: Protective index, ratio of TD50 for mouse to ED50 for anticonvulsant activity in mouse by subcutaneous pentylenetetrazol-induced seizure test; format: functional
# [29] = test system: Mus musculus; assay: Hepatotoxicity in mouse assessed as liver necrosis at 30 mg/kg/day, po dosed for 2 weeks by Harris haematoxylin-eosin staining based […] microscopic analysis relative to control; format: toxicity, organism-based; set-up: route oral; conditions: in vivo, 336 h
# [30] = test system: Mus musculus; assay: Hepatotoxicity in mouse assessed as hepatic inflammation at 30 mg/kg/day, po dosed for 2 weeks by Harris haematoxylin-eosin staining based […] microscopic analysis relative to control; format: toxicity, organism-based; set-up: route oral; conditions: in vivo, 336 h
SMILES,Activity [1],minimal effective dose [2],minimal effective dose [3],Activity [4],ED50 [5],MTC [6],MTC [7],Time [8],Activity [9],Activity [10],Activity [11],minimal effective dose [14],minimal effective dose [15],other results
O=C1NC(=O)C(c2ccccc2)(c2ccccc2)N1 [PHENYTOIN],inactive,30 mg/kg,30 mg/kg,inactive,> 300 mg/kg,100 mg/kg,100 mg/kg,,,,,,,
O=C(CCC(=O)c1ccccc1)Nc1nc2ccc(F)cc2s1,inactive,,300 mg/kg,inactive,,,,160 s,Non-toxic,inactive,Non-toxic,,,
Cc1ccc2nc(NC(=O)CCC(=O)c3ccccc3)sc2c1,,100 mg/kg,100 mg/kg,,,,,130 s,Non-toxic,,Non-toxic,300 mg/kg,300 mg/kg,Activity [12]: Active; Activity [13]: Active; Activity [16]: Non-toxic; Activity [17]: Non-toxic; Activity [18]: Non-toxic; Activity [19]: Non-toxic; Activity [20]: Toxic
O=C(CCC(=O)c1ccccc1)Nc1nc2ccc([N+](=O)[O-])cc2s1,inactive,300 mg/kg,,inactive,,,300 mg/kg,166.1 s,Non-toxic,,,,,Activity [21]: inactive
NC(=O)N1c2ccccc2C=Cc2ccccc21 [CARBAMAZEPINE],,30 mg/kg,100 mg/kg,,> 100 mg/kg,100 mg/kg,300 mg/kg,179.5 s,,,,300 mg/kg,100 mg/kg,ED50 [22]: 8.8 mg/kg
Cc1ccc2nc(NC(=O)c3ccccc3C(=O)c3ccccc3)sc2c1,,300 mg/kg,,inactive,,,,180 s,Non-toxic,,Non-toxic,,300 mg/kg,Activity [21]: inactive
O=C(Nc1nc2ccc(F)cc2s1)c1ccccc1C(=O)c1ccccc1,inactive,,100 mg/kg,,,300 mg/kg,300 mg/kg,147.3 s,,inactive,,300 mg/kg,,
COc1ccc2nc(NC(=O)CCC(=O)c3ccccc3)sc2c1,,30 mg/kg,30 mg/kg,,85.2 mg/kg,,,135.6 s,Non-toxic,,Non-toxic,100 mg/kg,100 mg/kg,Activity [23]: Non-toxic; Activity [24]: Non-toxic; fold change (FC) [25]: 1.8; Activity [12]: Active; Activity [13]: Active; ED50 [22]: 41 mg/kg; TD50 at 0.5 h [26]: 348 mg/kg; Ratio TD50/ED50 [27]: 8.4; Ratio TD50/ED50 [28]: 4; Activity [16]: Non-toxic; Activity [17]: Non-toxic; Activity [18]: Non-toxic; Activity [19]: Non-toxic; Activity [20]: Non-toxic; Activity [29]: Non-toxic; Activity [30]: Non-toxic
CCCC(CCC)C(=O)[O-].[Na+] [VALPROATE SODIUM],,,,,149 mg/kg,,,,,,,,,
O=C(Nc1nc2ccc(Cl)cc2s1)c1ccccc1C(=O)c1ccccc1,inactive,,100 mg/kg,,,,,157 s,Non-toxic,inactive,Non-toxic,300 mg/kg,,
